Source: PubChem BioAssay
Compounds with a hit are over-represented: about 3.3% of the library has one in this group of screens.
ABCB6 inh 2: ABCB6 transporter inhibitors, primary screen, K562-ABCB6 cells, flow cytometry, MLPCN library; ATP-binding cassette sub-family B member 6 (Homo sapiens), Q9NP58; K562-ABCB6 porphyrin accumulation, 1 h; active compounds read low; fluorescence ratio to DMSO, % at 10 µM; actives 0.19% (n = 360,000); AID 602162, 2011;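 active = fluorescence ratio to DMSO below 75%, the collection mean minus 3 SD; inconclusive = too few cells collected in the well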;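 also: signal is porphyrin accumulated inside mitochondria; lower ratio means ABCB6 inhibition with less porphyrin fluorescence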
Arrestin-AP2 inh: inhibitors of beta-arrestin/AP2 binding, primary screen, biochemical, GPCR trafficking, flow cytometry; inhibition, % at 10 µM; FITC-arrestin peptide / GST-AP2 beads; AP2 beta2 appendage carries R879A mutation; AID 504490, 2011; actives 0.31% (n = 340,000);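 active = inhibition above a set limit, near 3 SD of compounds lacking own fluorescence, cut at about 54% in these data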
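Material – AP2 appendage R879A on GSH beads · Buffer or medium – PBS with 0.05% Tween 20 and 0.1% BSA · Probe or stimulus – fluorescein-tagged arrestin peptide at 50 nM final · Incubation – compound with beads 12 min RT, then probe 1 h RT · Detection – high-throughput flow cytometry of beads, ex 488, em 535 nm · Evaluation – percent response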
Myeloid diff 2: induction of myeloid progenitor differentiation, primary screen, cell-based, flow cytometry, MLPCN library. ER-HoxA9 myeloid progenitors, lysozyme-GFP differentiation. calls only at 10 µM. actives 1% (n = 360,000). AID 624256, 2012;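 active = normalized GFP-positive differentiation at or above the plate's own cutoff, the solvent-only control mean plus 3 SD; inconclusive = no clear call, values can overlap the other calls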;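 also: cells exposed to compound for four days before flow analysis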
NRP1-CendR mod: modulators of CendR peptide binding to NRP-1, primary screen, biochemical, fluorescence polarization, uHTS; FAM-RPARPAR peptide binding to NRP-1; actives 0.85% (n = 360,000); AID 602438, 2012; inhibition, % at 25 µM; Neuropilin-1 (Homo sapiens), O14786;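 active = inhibition or corrected inhibition above about 18%, plus a signal ratio from 0.5 to 1.5, limit read from the data, passing the limit was not always enough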
ATG4B inh: ATG4B protease inhibitors, primary screen, biochemical, fluorescence, uHTS. Cysteine protease ATG4B (Homo sapiens), Q9Y4P1. ATG4B cleavage of LC3-PLA2, NBD-HPC fluorescence, 1 h. inhibition, % at 8.33 µM. actives 0.51% (n = 340,000); in the data active = inhibition above about 40%
Granule exo inh: LAMP-1 surface exposure blockers, TALL-104 cells – cell-based, flow cytometry, MLPCN library, primary screen. TALL-104 LAMP-1 surface exposure; cells stimulated with thapsigargin and PMA. inhibition, % at 10 µM. actives 0.66% (n = 360,000). AID 651702, 2012;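 active = inhibition above about 55%, limit read from the data; inconclusive = no clear call, values can overlap the other calls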
ATG4B conf: ATG4B protease inhibitors, retest, confirmation, biochemical, fluorescence, single concentration; ATG4B protease fluorescent substrate cleavage assay; inhibition, % at 8.33 µM; shares compounds with ATG4B inh; actives 92% (n = 320); AID 504757, 2011; in the data active = inhibition above about 39%
PLA2 counter: PLA2 enzyme inhibition, counter-screen for ATG4B inhibitor project, biochemical, single concentration, uHTS hits; shares compounds with ATG4B inh; purified PLA2, NBD-C6-HPC fluorescence, 45 min; inhibition, % at 8.33 µM; actives 66% (n = 1,600); AID 588402, 2011; in the data active = inhibition above about 50%
Of the large screens only hits and unclear results are named; the others gave an inactive call (follow-up assays come after a bar, where shown).

COc1ccc(/C=C2/C(=O)N(c3nc4ccccc4s3)N=C2CSc2ccc(Cl)cc2)cc1	ATG4B inh 56.3 | PLA2 counter inactive
CC1(C)Cc2c(C#N)c(NCC3CCCO3)nc(-c3ccco3)c2CO1 (centres undefined)	none
COC(=O)c1c(NC(=O)C2Cc3ccccc3C(=O)O2)sc2c1CCCC2 (centres undefined)	ATG4B inh 49.0 | ATG4B conf 83.4 | PLA2 counter inactive
COc1ccc(C(=O)C[n+]2ccc3c(c2)nc(-c2cc(OC)c(OC)cc2OC)n3C)cc1	none
Cc1ccc(OCc2ccc(C(=O)Nc3c(C)nn(Cc4c(F)c(F)c(F)c(F)c4F)c3C)o2)c([N+](=O)[O-])c1	ATG4B inh 66.8 | PLA2 counter 75.9
O=C(NC1CCN(Cc2ccccc2)CC1)c1ccccc1OCc1ccccc1	ATG4B inh 56.0 | PLA2 counter 62.3
O=C(O)c1cccc(NC(=S)N/N=C/c2ccccc2OCc2cccc(Br)c2)c1	ATG4B inh 46.7 | PLA2 counter 54.0
O=C1CNC(=O)N1CC(=O)N1CCCc2ccccc21	none
CCNC(=S)N1CCN(c2nc(CC)nc3sc4c(c23)CCCC4)CC1	ATG4B inh 73 (no result: Myeloid diff 2) | PLA2 counter 83
Cc1ccc(S(=O)(=O)C2C(=O)N(C)C3(C)CC2c2ccccc2O3)cc1C (centres undefined)	ATG4B inh 79.4 | PLA2 counter 84.8
Cn1cccc1C(=O)NC(=O)COC(=O)c1cc(S(=O)(=O)N2CCCCC2)ccc1Cl	ATG4B inh 51.2 | PLA2 counter 51.6
O=C1C(NS(=O)(=O)c2cccs2)=C(N2CCN(c3cccc(Cl)c3)CC2)C(=O)c2ccccc21	NRP1-CendR mod 39.5, ATG4B inh 45.9 | PLA2 counter 65.0
CC1(C(=O)NCc2cccs2)Cc2c(-c3ccccc3)ccnc2O1 (centres undefined)	Myeloid diff 2 inconclusive (no result: Arrestin-AP2 inh, ATG4B inh)
O=NN(Cc1cccnc1)Cc1cccnc1	none (no result: Arrestin-AP2 inh, ATG4B inh)
Cc1cccc(-n2c(CCc3ccccc3)nnc2SCC(=O)c2ccccc2)c1	ATG4B inh 72.4 | PLA2 counter 75.4
COc1ccc(/C=C/c2onc(C)c2S(=O)(=O)N2CCC(C(=O)N3CCCCCC3)CC2)cc1	ATG4B inh 40.4 | PLA2 counter 65.4
Cc1nn(Cc2c(F)c(F)c(F)c(F)c2F)c(C)c1NC(=O)c1cccc(COc2ccc(Cl)cc2)c1	ATG4B inh 56.7 (no result: Myeloid diff 2) | PLA2 counter 68.2
Cc1ccc(S(=O)(=O)Nc2ccccc2/C=N/c2nc3ccccc3n2C(C)C)cc1	ATG4B inh 54.7 | ATG4B conf 57.2 | PLA2 counter inactive
CC(=O)c1ccc(NC(=O)C(C)OC(=O)/C=C/c2ccco2)cc1 (centres undefined)	none
COCCn1c(SCc2cc(C(C)=O)ccc2OC)nc2cc(Cl)ccc2c1=O	ATG4B inh 63.0 | PLA2 counter 63.0
COc1ccc(C(C)=O)cc1CSc1nc2ccccc2c(=O)n1-c1ccccc1C	ATG4B inh 52.8 | PLA2 counter 81.3
Cc1cc(NC(=O)CC#N)n(-c2nc3ccccc3[nH]2)n1	none
